Results on nine compounds are retold here after ChEMBL document CHEMBL4138045 (Medchemcomm, 2017).

As a reminder, the Emax is the size of the effect at its maximum, as opposed to the concentration needed. In general, Ki refers to a dissociation constant, usually derived from enzyme kinetics or from competition with a known ligand. A high value points to a looser hold on the target. As a reminder, the EC50 is the concentration that produces a half-maximal response.

Structures are written as SMILES. Active and inactive are the calls of the source. The calls are words filed in the database; no cut-off is given here.

Assay [1] concerns the target Mu-type opioid receptor (Mus musculus) (UniProt P42866). The experiment in a line: Agonist activity at mouse MOR expressed in CHO cell membranes assessed as induction of [35S]GTPgammaS binding after 90 mins by scintillation spectroscopy relative to DAMGO. In kind it is functional. For orientation: Binding of GTPγS marks nucleotide exchange on a G protein.
The target of assay [2] is Delta-type opioid receptor (Mus musculus, UniProt P32300). The assay is described as follows: Displacement of [125I]BNtxA from mouse DOR expressed in CHO cell membranes after 90 mins by filter binding assay. The method, boiled down:
(§1)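 Competition binding with [125I]BNtxA (0.1 nM) in membranes of CHO cells expressing mouse MOR, DOR or KOR. Protein 10-20 μg mL-1, 90 min incubation. Ki obtained by nonlinear regression. At least 3 assays, mean ± SEM.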

Assay [3] addresses T1, Kappa-type opioid receptor (Mus musculus, UniProt P33534). The experiment in a line: Displacement of [125I]BNtxA from mouse KOR expressed in CHO cell membranes after 90 mins by filter binding assay. The method in brief: as §1
Background: Displacement assays read how much labelled ligand stays bound in the presence of the test substance.

Assay [4] concerns the target Kappa-type opioid receptor (Mus musculus) (UniProt P33534). The experiment in a line: Agonist activity at mouse KOR expressed in CHO cell membranes assessed as induction of [35S]GTPgammaS binding after 90 mins by scintillation spectroscopy relative to U50488H. In kind it is functional.
The target in assay [5] is T2, Mu-type opioid receptor (Mus musculus, UniProt P42866). The experiment in a line: Agonist activity at mouse MOR expressed in CHO cell membranes assessed as induction of [35S]GTPgammaS binding after 90 mins by scintillation spectroscopy. The class given is functional. The method in brief: (§2)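 Agonist-stimulated [35S]GTPγS binding in membranes from opioid receptor-transfected cells. Membrane protein 50 µg mL-1, 90 min incubation. Potency taken as EC50. Three separate assays, each in triplicate, reported as mean ± SEM.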
T2 sequence (P42866 whole entry): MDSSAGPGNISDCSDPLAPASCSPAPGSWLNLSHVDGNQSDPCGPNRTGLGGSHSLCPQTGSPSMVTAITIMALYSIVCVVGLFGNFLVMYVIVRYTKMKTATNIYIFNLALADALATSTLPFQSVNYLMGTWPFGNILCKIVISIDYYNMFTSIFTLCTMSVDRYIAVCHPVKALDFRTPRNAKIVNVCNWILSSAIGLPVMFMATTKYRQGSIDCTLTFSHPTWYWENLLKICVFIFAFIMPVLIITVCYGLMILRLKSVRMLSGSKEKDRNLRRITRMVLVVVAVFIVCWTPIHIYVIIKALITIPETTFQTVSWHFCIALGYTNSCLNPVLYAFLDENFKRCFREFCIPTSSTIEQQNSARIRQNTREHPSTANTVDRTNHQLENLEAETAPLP

Assay [6] has as its target T2, Mu-type opioid receptor. The experiment in a line: Displacement of [125I]BNtxA from mouse MOR expressed in CHO cell membranes after 90 mins by filter binding assay. The method, boiled down:
as §1

The species entered for assay [7] is Mus musculus. The assay is described as follows: Selectivity ratio of Ki for mouse KOR to Ki for mouse MOR.
The species entered for assay [8] is Mus musculus. The assay is described as follows: Selectivity ratio of Ki for mouse DOR to Ki for mouse MOR.
Assay [9] relates to Mus musculus. The assay is described as follows: Antinociceptive activity in CD1 mouse at 30 mg/kg, sc after 30 mins by radiant heat tail flick method relative to control. The class given is functional. The method, boiled down:
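CD1 mice (n = 10) dosed sc at 30 mg kg-1. Radiant heat tail-flick tested 30 min after injection. Values given as mean ± SEM percent antinociception.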

Assay [10] deals with Mus musculus. The experiment in a line: Antinociceptive activity in icv dosed CD1 mouse after 15 mins by radiant heat tail flick method. The class given is functional. The method, boiled down: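 Compounds given intracerebroventricularly to groups of mice (n = 5) as cumulative doses. Tail-flick tested 15 min later, at peak effect, to build the dose-response curve and ED50. Two independent determinations.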
On the technique in general: In hot-plate and tail-flick tests a longer latency is read as antinociception.

The target of assay [11] is T1, Kappa-type opioid receptor. The assay is described as follows: Agonist activity at mouse KOR expressed in CHO cell membranes assessed as induction of [35S]GTPgammaS binding after 90 mins by scintillation spectroscopy. In kind it is functional. The method, boiled down: as §2
Assay [12] has as its system Mus musculus. The experiment in a line: Antinociceptive activity in CD1 mouse at 30 mg/kg, sc after 3 hrs by radiant heat tail flick method. In kind it is functional, organism-based. The method, boiled down: (§3)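 Time course in CD1 mice (n = 10) after sc dosing at 30 mg kg-1, measured by radiant heat tail flick. Two independent determinations.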
For assay [13], the system named is Mus musculus. The assay is described as follows: Antinociceptive activity in CD1 mouse at 30 mg/kg, sc after 30 mins in presence of MOR antagonist beta-FNA by radiant heat tail flick method. In kind it is functional, organism-based. The method in brief:
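CD1 mice (n = 10) given compound at 30 mg kg-1 sc, with or without β-funaltrexamine (40 mg kg-1 sc) 24 h before agonist. Tail-flick tested 30 min after the agonist.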

Assay [14] deals with Mus musculus. The experiment in a line: Antinociceptive activity in CD1 mouse at 7.5 ug, icv after >24 hrs by radiant heat tail flick method. In kind it is functional, organism-based. The method, boiled down:
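Time course in CD1 mice (n = 10) after icv administration of 7.5 µg, measured by tail flick. Two independent determinations.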

The test system of assay [15] is Mus musculus. The assay is described as follows: Antinociceptive activity in CD1 mouse at 30 mg/kg, sc after >24 hrs by radiant heat tail flick method. The class given is functional, organism-based. The method in brief:
as §3

Chain of Mu-type opioid receptor (Mus musculus) (P42866 whole entry): as above
T1 sequence (P33534 whole entry): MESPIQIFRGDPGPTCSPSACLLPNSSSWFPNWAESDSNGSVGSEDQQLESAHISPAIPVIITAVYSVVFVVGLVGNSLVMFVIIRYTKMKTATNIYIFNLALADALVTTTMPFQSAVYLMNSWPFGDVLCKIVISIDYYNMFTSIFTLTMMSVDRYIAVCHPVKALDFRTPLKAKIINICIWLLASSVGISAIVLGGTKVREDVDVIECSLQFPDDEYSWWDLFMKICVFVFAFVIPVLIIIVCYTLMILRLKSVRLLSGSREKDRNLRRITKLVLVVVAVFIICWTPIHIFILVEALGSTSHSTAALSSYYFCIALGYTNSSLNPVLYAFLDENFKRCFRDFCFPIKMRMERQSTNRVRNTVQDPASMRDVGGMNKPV
Chain of Delta-type opioid receptor (P32300 whole entry): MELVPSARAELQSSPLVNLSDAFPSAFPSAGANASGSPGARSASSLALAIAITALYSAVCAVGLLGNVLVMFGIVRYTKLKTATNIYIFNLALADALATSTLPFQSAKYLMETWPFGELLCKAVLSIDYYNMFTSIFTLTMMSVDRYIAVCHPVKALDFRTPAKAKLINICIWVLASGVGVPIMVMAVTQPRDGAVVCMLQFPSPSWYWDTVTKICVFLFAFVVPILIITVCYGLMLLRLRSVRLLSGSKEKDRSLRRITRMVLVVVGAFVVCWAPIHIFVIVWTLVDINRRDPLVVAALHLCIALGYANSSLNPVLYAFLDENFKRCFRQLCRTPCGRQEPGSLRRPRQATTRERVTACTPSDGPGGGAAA
Chain of Kappa-type opioid receptor (Mus musculus) (P33534 whole entry): as the sequence (P33534 whole entry) above

Consider `CN1CC[C@]23c4c5ccc(O)c4O[C@H]2[C@@H](NC(=O)c2cccnc2)C=C[C@H]3[C@H]1C5`, for which the values for the Emax in assay [1] and in [4] were 114% and 87.9%, respectively. In addition, the results for the Ki (in [2]; in assay [3]; on Mu-type opioid receptor [6]) were 34.4 nM, 19 nM and 1.25 nM, respectively. In addition, the EC50 at Mu-type opioid receptor [5] is 2.83 nM; in assay [11] it was 58.8 nM. Besides, the Ratio Ki in the assay listed under Mus musculus [7] was determined as 15.2; in the assay listed under Mus musculus [8] it was 27.5. The same compound returned an MPE with Mus musculus [9] of 35%. Moreover, the ED50 in the assay on Mus musculus [10] was 0.51 µg.

In the case of `CN1CC[C@]23c4c5ccc(O)c4O[C@H]2[C@@H](NC(=O)c2ccncc2)CC[C@@]3(O)[C@H]1C5`, the Emax in assay [1] was 115%. The results for the Ki (in [2]; in [3]; at Mu-type opioid receptor [6]) were 173 nM, more than 100 nM and 7.02 nM, respectively. In addition, the EC50 on Mu-type opioid receptor [5] is 26.4 nM. Further, the Ratio Ki in the assay filed under Mus musculus [7] was more than 14.2; in the assay filed under Mus musculus [8], 24.7.

Consider `CN1CC[C@]23c4c5ccc(O)c4O[C@H]2[C@H](NC(=O)/C=C/c2ccccc2)C=C[C@H]3[C@H]1C5`, for which the figures for the Emax in assay [1] and in assay [4] were 95.3% and 106%, respectively.

In the case of `CN1CC[C@]23c4c5ccc(O)c4O[C@H]2[C@@H](NC(=O)c2ccncc2)C=C[C@H]3[C@H]1C5`, the Emax in assay [1] came out at 114%. Besides, the Ki stood at 65 nM in assay [2], 77.9 nM in [3] and 2 nM on Mu-type opioid receptor [6]. Further, at Mu-type opioid receptor [5], the EC50 was determined as 4.62 nM. Further, the values for the Ratio Ki in the assay listed under Mus musculus [7] and in the assay listed under Mus musculus [8] were 39 and 32.5, respectively. The MPE in the assay with Mus musculus [9] is on record as 38%. In addition, in the assay with Mus musculus [10], the ED50 stood at 2 µg.

Turning to `CN1CC[C@]23c4c5ccc(O)c4O[C@H]2[C@@H](NC(=O)c2cccnc2)CC[C@@]3(O)[C@H]1C5`, the Emax in [1] was determined as 121%. In addition, the Ki in [2] was 104 nM; in assay [3] it was more than 100 nM; on Mu-type opioid receptor [6], 6.91 nM. Moreover, at Mu-type opioid receptor [5], the EC50 was determined as 25.7 nM. Moreover, the Ratio Ki in the assay filed under Mus musculus [7] is more than 14.5; in the assay filed under Mus musculus [8], 15.

For the compound `CN1CC[C@]23c4c5ccc(O)c4O[C@H]2[C@@H](O)C=C[C@H]3[C@H]1C5` [MORPHINE], the outcome in the assay with Mus musculus [12] was Active. This compound also came in with an ED50 with Mus musculus [10] of 0.53 µg.

For `CN1CC[C@]23c4c5ccc(O)c4O[C@H]2[C@@H](NC(=O)c2cccnc2)CC[C@H]3[C@H]1C5`, the Emax in assay [1] came out at 117%. Besides, the Ki in assay [2] was determined as 130 nM; in [3], 119 nM; at Mu-type opioid receptor [6] it was 3.29 nM. Further, in the assay with Mus musculus [13], the outcome was inactive. Moreover, at Mu-type opioid receptor [5], the EC50 was 7.98 nM. Moreover, the outcome in the assay with Mus musculus [14] and in the assay on Mus musculus [15] was Active. For the same compound, the Ratio Ki stood at 36.2 in the assay filed under Mus musculus [7] and 39.6 in the assay filed under Mus musculus [8]. The compound also had an MPE in the assay with Mus musculus [9] of 83%. This compound also showed an ED50 with Mus musculus [10] of 1.8 µg.

`COc1ccc2c3c1O[C@H]1[C@@H](NC(=O)c4ccncc4)C=C[C@H]4[C@@H](C2)N(C)CC[C@@]341`: the Ki in assay [2] is 424 nM; in assay [3], more than 100 nM; on Mu-type opioid receptor [6], 40.6 nM. Besides, the Ratio Ki is more than 2.5 in the assay filed under Mus musculus [7] and 10.4 in the assay filed under Mus musculus [8].

As to `CN1CC[C@]23c4c5ccc(O)c4O[C@H]2[C@@H](NC(=O)c2ccncc2)CC[C@H]3[C@H]1C5`, the Emax in assay [1] turned out to be 115%. The Ki in [2] is 198 nM; in assay [3] it was more than 100 nM; at Mu-type opioid receptor [6], 3.73 nM. Also, the result in the assay with Mus musculus [13] was inactive. Besides, the EC50 at Mu-type opioid receptor [5] was 8.16 nM. For the same compound, the result with Mus musculus [14] and in the assay with Mus musculus [15] was Active. Further, the Ratio Ki in the assay listed under Mus musculus [7] is more than 26.8; in the assay listed under Mus musculus [8] it was 53.2. Further, in the assay on Mus musculus [9], the MPE turned out to be 78%. This compound also yielded an ED50 with Mus musculus [10] of 0.7 µg.
